Screens from PubChem BioAssay.
NadD block: inhibitors of Staphylococcus aureus NadD | 360,000 tested, 0.78% active | AID 602399 | purified NadD enzyme, colorimetric absorbance read-out | inhibition, % at 20 µM; in the data active means inhibition above about 26%
core dimer inh: blocks dimerization of HCV core protein; inhibition, % at 5 µM; TR-FRET GST/Flag-core106 dimerization, 1536-well; 300,000 tested, 0.33% active;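 active means inhibition above the mean of all tested compounds plus 3 SD, set per screening campaign, cut at about 45% in these data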
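Material: Tagged HCV core106 pair (GST and Flag) | Amount: GST-core106 13.5 nM, Flag-core106 17 nM | Medium: KF-containing HEPES buffer, pH 7.45, DTT, CHAPS, BSA | Reagent: Eu donor and XL665 acceptor anti-tag antibodies | Schedule: 4 h at 22.5 °C | Technique: Time-resolved FRET, ex 340 nm, em 617 and 671 nm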
IMP-1 inhibitor: inhibitors of Pseudomonas aeruginosa IMP-1 metallo-beta-lactamase | purified IMP-1, nitrocefin hydrolysis, epi-absorbance fluorescence | inhibition, % at 5.6 µM | 290,000 tested, 0.45% active | AID 1556;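 active means inhibition above the mean plus 3 SD of all compounds in the same screening run, cut at about 4.5% in these data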;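 further: 0% = IMP-1 with DMSO and 100% = DMSO wells lacking enzyme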
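System: Purified IMP-1 | Read-out basis: Percent enzyme inhibition | Controls: IMP-1 with DMSO as 0%, enzyme-free DMSO as 100% | Replicates: One well per compound | Doses: 5.6 µM nominal single concentration | Detection: Epi-absorbance fluorescence, 480 nm excitation, 530 nm emission | Incubation: 25 °C, 15 min preincubation, 25 min reaction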
VIM-2 inhibitor: inhibitors of Pseudomonas aeruginosa VIM-2 metallo-beta-lactamase; 290,000 tested, 0.89% active; inhibition, % at 5.6 µM; purified VIM-2, nitrocefin hydrolysis, epi-absorbance fluorescence;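 active means inhibition above the mean of all tested compounds plus 3 SD, cutoff set per screening run, cut at about 7.5% in these data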;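 further: red hydrolysis product quenches plate fluorescence so inhibitors raise well fluorescence; 0% = enzyme with DMSO and 100% = DMSO without enzyme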
Numbers without * were called inactive; . = no result given. Compounds with a hit are over-represented: about 1.9% of the library has one in this group of screens.

SMILES | NadD block | core dimer inh | IMP-1 inhibitor | VIM-2 inhibitor
CCSc1ccc([C@@H]2[C@@H]3C(=O)N(CC)C(=O)[C@@H]3[C@]3(C(=O)OC)CCCN23)cc1 | -9 | -9 | . | .
CCn1cc(C(=O)Nc2ncccc2O)c(=O)c2cc(F)c(N3CCN(C(=O)c4ccco4)CC3)cc21 | 12 | 9 | 8.0* | 1
Cc1cc(N)n(-c2ccccc2)n1 | -5 | -1 | -4 | -3
Cc1ccccc1C(=O)NC1CCN(C(=O)NC2CCCCC2)CC1 | -5 | 1 | -2 | 0
COc1ccc(/C=N/n2c(SC)nnc2-c2ccccc2)c(OC)c1OC | 0 | . | -2 | 23*
N#Cc1c(Sc2ncc(C(F)(F)F)cc2Cl)nsc1C/C=N\OCc1c(F)cccc1Cl | 10 | 54* | -5 | 0
O=C1c2cccc3c(N4CCCCC4)ccc(c23)C(=O)N1c1ccc(Cl)cn1 | . | . | 1 | 2
COc1cc(C(=O)NCCc2ccc(S(=O)(=O)N3CCCC3)cc2)cc(OC)c1OC | -10 | 1 | -1 | -2
CCN(CC)CCCNC(=O)c1cc2c(-c3cccc(OC)c3)nn(C)c2s1 | -12 | -1 | -5 | 8
Cc1ccc(S(=O)(=O)/N=C2\C=C(NS(=O)(=O)c3ccccc3)C(=O)c3ccccc32)c(C)c1 | 32* | . | . | .
CN(C(=O)CSc1nc2ccccc2n1C)C1CCS(=O)(=O)C1 (stereo not drawn) | -5 | . | . | .
C#CCOCCOCCOCCNc1nc(N2CCN(C(=O)CCCCCCCCCCNC(=O)Cn3cc(C[C@@H](C)O)nn3)CC2)nc(N2CCN(C(=O)CCCCCCCCCCNC(=O)[C@H](CCCN=C(N)N)n3cc(C[C@@H](C)CC)nn3)CC2)n1 | 38* | 10 | . | .
Cc1ccc(/C(O)=C2/C(=O)C(=O)N(CCCn3ccnc3)C2c2ccccn2)cc1 (stereo not drawn) | . | . | -2 | -3
O=C1S/C(=C/c2ccccc2)C(=O)N1CC(O)Cn1c2ccccc2c2ccccc21 (stereo not drawn) | 16 | 18 | -4 | -2
CCc1nnc(SCC(=O)Nc2ccccc2Cl)nc1CC | -2 | 7 | -1 | 0
CC(C)(C)OC(=O)NN=C(c1ccc(O)cc1)c1ccc(O)cc1 | -2 | -1 | -3 | -5
NS(=O)(=O)c1ccc(NC(=O)c2ccc(S(=O)(=O)N3CCc4ccccc43)cc2)cc1 | 28 | 58* | -2 | 3
O=C1N=c2ccccc2=C1c1sc(Nc2ccc(O)cc2)nc1O | 33* | . | 5.1* | -4
N#C/C(=C\c1ccc(N2CCCC2)c([N+](=O)[O-])c1)c1nc2ccccc2[nH]1 | 31* | -3 | -3 | -3
CCOC(=O)/C=c1\s/c(=C\c2ccc3c(c2)OCCO3)c(=O)n1CC(=O)NCC1CCCO1 (stereo not drawn) | 1 | 13 | 4.7* | 3
Cc1cc(OCC(=O)NC2CCN(Cc3ccccc3)CC2)c2c(C)cc(=O)oc2c1 | -9 | -3 | -5 | 9.3*
CC(C)(c1ccccc1)c1ccc(OCCCNCCO)cc1 | -11 | -6 | 5.4* | -2
Cc1nc(N[C@@H](Cc2c[nH]c3ccccc23)C(=O)O)c2oc3ccccc3c2n1 | . | -4 | -1 | 8.8*
COc1ccc(C(C(=O)NC2CCCC2)N(C(=O)c2snc(-c3ccc(F)cc3)c2N)c2ccccc2)cc1 (stereo not drawn) | 17 | 38 | -1 | -1
Oc1c(Br)cc(Br)cc1C=Nc1cccnc1 | 8 | -19 | 28* | -1
SMILES | NadD block | core dimer inh | IMP-1 inhibitor | VIM-2 inhibitor
Cc1cc(C(=O)C(C(c2ccccc2)N2CCOCC2)N2CCOCC2)ccc1Cl (stereo not drawn) | -1 | . | . | .
CC1=NNC(=O)/C1=C\c1cn(-c2ccccc2)nc1-c1cccs1 | 17 | 17 | -2 | -6
CC1(C)C(=O)Nc2ccccc2N1C(=O)COC(=O)C12CC3CC(CC(O)(C3)C1)C2 | 12 | 57* | -1 | 0
Cc1ccc(Nc2c(-c3ccccn3)nc3cc(C)ccn23)cc1 | 6 | -3 | -4 | 8.3*
CN(C)c1ccc(/C=C/c2cc[n+]([O-])cc2)cc1 | . | -28 | 6.4* | 2
O=C(/C=C/c1ccccc1)N1CCC(c2ccccc2)C1 (stereo not drawn) | -1 | 9 | -4 | -4
O=C(Nc1cc(C(F)(F)F)ccc1N1CCOCC1)C1Cc2ccccc2CN1C(=O)c1ccco1 (stereo not drawn) | 6 | 7 | 5.6* | 0
CCN1CCN(Cc2ccc(NC(=O)c3cc(NC(=O)c4cc(-c5ccc(OC)cc5)n[nH]4)cc(OC)c3)cc2C(F)(F)F)CC1 | 13 | -20 | . | .
CC(C)(O)C#Cc1ccc(N2C(c3ccsc3)=Cc3ccc(F)cc3C2c2c[nH]c3ccc(C#N)cc23)cc1 (stereo not drawn) | 15 | . | . | .
CCCCN(CC)S(=O)(=O)N1CCC(C(=O)NCCCN2CCOCC2)CC1 | -3 | -2 | 6.6* | -1
O=c1[nH]cc(S(=O)(=O)N2CCOCC2)c(=O)[nH]1 | -1 | 0 | . | .
O=C(/C=C/c1ccco1)Nc1cccc(NC(=O)/C=C/c2ccco2)n1 | 5 | 49* | -2 | 1
O=S(=O)(c1ccc(SCc2ccc(Br)cc2)nc1)N1CCCCC1 | 0 | . | . | .
COC(=O)c1ccc(NC(=O)C2CCN(C(=O)Nc3ccccc3)CC2)cc1 | 7 | . | . | .
O=C(Nc1cc2c(cc1C(=O)O)OCCCO2)c1ccc(F)cc1F | -1 | -1 | -2 | -2
CCn1c(=O)c(CCC(=O)NCCN2CCOCC2)c(C)c2c(C)nn(-c3ccccc3)c21 | -11 | -6 | -2 | 9.6*
CC(C)(C)C(=O)C(C(c1ccccc1)N1CCOCC1)N1CCOCC1 (stereo not drawn) | 1 | . | . | .
Cc1cccc(C)c1NC(=O)COC(=O)c1ccc2c(c1)OCO2 | 2 | -3 | -2 | -2
CSc1nnc2c3cc(F)ccc3n(Cc3ccccc3)c2n1 | 5 | 1 | . | .
CCOC(=O)c1c(NC(=O)c2cccc(N3C(=O)CCC3=O)c2)sc2c1CCN(CC)C2 | 0 | 18 | -1 | 7.9*
Cc1cc(=O)[nH]c2c(N=Nc3ccc(O)cc3)c(N)nn12 | 0 | . | 6.4* | 2
Cc1c(O)ccc(/C=N/Nc2nc(-c3cccnc3)nc3ccccc23)c1O | 36* | 0 | -2 | -2
CN(C)S(=O)(=O)c1cccc(NC(=S)N/N=C/c2ccco2)c1 | -6 | 1 | -3 | 1
CCOC(=O)C1=C[C@@H](C(C)(C)C)N(S(=O)(=O)c2ccc(C)cc2)[C@H]1c1ccc(OC)cc1 | -2 | . | . | .
N#Cc1cccc2c1-c1ccccc1/C2=N/NC(N)=S | 4 | -18 | -4 | 3
CCc1nnc(NC(=O)c2ccc(Cl)c(S(=O)(=O)N3CCc4ccccc43)c2)s1 | 27 | 51* | -3 | -3
O=C1C(Cc2ccccc2)Nc2ncnc(N3CCN(c4ccccc4)CC3)c2N1Cc1ccccc1 (stereo not drawn) | 15 | 18 | . | .
O=C(Nc1ccc(Cl)c(S(=O)(=O)Nc2ccccc2Cl)c1)c1cccs1 | -3 | 7 | -2 | -3
